Rows were chosen to be rich in hits. Some 3.8% of all compounds tested hit in one or more screens of this group.
KCNQ1 block: inhibitors of human KCNQ1 channel, primary screen, cell-based, thallium flux, high-throughput | Potassium voltage-gated channel subfamily KQT member 1 (Homo sapiens), P51787 | B-score at 10 µM | CHO-K1 KCNQ1, FluxOR thallium flux fluorescence; active compounds read high | 1.3% of 310,000 active;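 active = compounds whose thallium flux B-score, printed positive for inhibition, exceeds three library SD while starting fluorescence stays within three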;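 also: channel opened by potassium depolarization with thallium stimulus after 20 min compound exposure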
KCNK9 inh: KCNK9 potassium channel inhibitors, primary screen, HEK293 cells, thallium flux. B-score at 10 µM. Potassium channel subfamily K member 9 (Homo sapiens), Q9NPC2. AID 488922, 2010. 1.2% of 310,000 active. FluxOR thallium flux fluorescence; active compounds read low;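 active = ratio B-score over 3 SD below the library mean, with starting fluorescence within 5 SD of its mean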;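 also: negative B-score means less thallium flux so channel inhibition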
KCNQ1 act: potentiators or activators of KCNQ1 channel, primary screen, cell-based, thallium flux, high-throughput; B-score at 10 µM; Potassium voltage-gated channel subfamily KQT member 1 (Homo sapiens), P51787; AID 2648, 2010; 0.35% of 310,000 active; CHO-K1 KCNQ1, thallium flux FluxOR fluorescence; active compounds read high;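 active = fluorescence ratio B-score, a plate-corrected score, at least three library SD, with initial intensity B-score within 5 SD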
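Doses: Single concentration per compound, DMSO matched to controls | Test system: KCNQ1-transfected CHO-K1 cells | Timing: 90 min dye loading and 20 min compound exposure, both at room temperature | Measured by: Kinetic FluxOR thallium fluorescence, 10-s 1-Hz baseline, 110-s post-stimulus read | Medium: Assay buffer with matched DMSO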
KCNK3 inh: human KCNK3 channel inhibitors, primary screen, CHO cells, FluxOR thallium flux, B-score; 0.84% of 340,000 active; AID 602410, 2012; B-score at 10 µM; FluxOR fluorescence; active compounds read low; Potassium channel subfamily K member 3 (Homo sapiens), O14649;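 active = B-score under library mean minus 4 SD, starting fluorescence ratio at most library mean plus 5 SD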;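 also: more negative B-score means stronger inhibition of thallium flux through KCNK3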
hERG protect: hERG rescue from dofetilide block, primary screen, cell-based, CHO-hERG, FluxOR thallium flux, dofetilide IC70; activation (rescue from dofetilide block), less the hit threshold, % at 10 µM; AID 1511, 2009; 0.51% of 310,000 active; dofetilide IC70 present; Voltage-gated inwardly rectifying potassium channel KCNH2 (Homo sapiens), Q12809;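 active = activation above the mean of controls blocked by dofetilide plus 5 SD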;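 also: thallium influx through hERG after potassium depolarization seen as dye fluorescence rise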
Kir21 block: inhibitors of mouse Kir2.1 inward-rectifier potassium channel. HEK293-Kir2.1, FluxOR thallium flux fluorescence; active compounds read low. B-score at 10 µM. 0.85% of 310,000 active;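 active = fluorescence ratio B-score at or below minus 3 SD of library scores, with starting-brightness B-score within 2 SD, cut at about -4.2 in these data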;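 also: channel flux triggered by added potassium and thallium sulfate stimulus; B-score of peak minus minimum fluorescence over baseline after thallium stimulus; more negative B-score means stronger Kir2.1 block with less thallium influx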
Target sequence (P35561 whole entry, looked up): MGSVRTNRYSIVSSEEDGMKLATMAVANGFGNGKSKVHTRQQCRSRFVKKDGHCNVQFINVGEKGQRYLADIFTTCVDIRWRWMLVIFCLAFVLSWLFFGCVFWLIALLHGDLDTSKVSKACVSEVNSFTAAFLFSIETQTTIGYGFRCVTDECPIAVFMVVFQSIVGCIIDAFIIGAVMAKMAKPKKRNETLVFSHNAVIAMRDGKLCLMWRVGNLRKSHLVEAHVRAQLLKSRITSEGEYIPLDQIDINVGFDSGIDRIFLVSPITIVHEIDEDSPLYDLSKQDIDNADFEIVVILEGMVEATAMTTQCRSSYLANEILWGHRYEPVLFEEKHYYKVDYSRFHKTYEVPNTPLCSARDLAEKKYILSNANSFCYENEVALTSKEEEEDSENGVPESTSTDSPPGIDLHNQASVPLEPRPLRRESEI
KCNQ1 inh valid: KCNQ1 potassium channel inhibitors, confirmation, cell-based, Tl flux, duplicate. 93% of 1,600 active. shares compounds with KCNQ1 block. AID 588353, 2011. inhibition, % at 10 µM. KCNQ1 cell line, FluxOR thallium flux fluorescence;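 active = primary screen active, with duplicate mean exceeding buffer control mean plus 3 SD of buffer wells, cut at about 28% in these data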;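 also: 0% = buffer control ratio and 100% = XE991 inhibitor control ratio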
CHO KCNQ1 ctr: thallium flux effects in parental CHO cells, counter-screen for KCNQ1 inhibitor project, cell-based, Tl flux; shares compounds with KCNQ1 block; parental CHO-K1, FluxOR thallium flux fluorescence ratio; active compounds read low; zero means no signal rise above baseline; fluorescence ratio (Tl flux) at 10 µM; 21% of 1,600 active; AID 588366, 2011;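 active = mean of duplicate thallium-flux fluorescence ratios in parental host cells more than 5 SD below the buffer control mean, cut at about 0.38 in these data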;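 also: ratio is peak minus minimum fluorescence divided by baseline fluorescence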
KCNQ2 inh: KCNQ2 channel inhibition, selectivity assay for KCNQ1 inhibitor project, cell-based. shares compounds with KCNQ1 block. KCNQ2 cells, FluxOR thallium flux fluorescence. inhibition, % at 10 µM. 71% of 1,600 active. AID 651746, 2012;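 active = mean percent inhibition of the KCNQ2 thallium signal more than 5 SD above the buffer-only control wells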;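 also: KCNQ2 expressed in CHO cells; 0% = buffer control wells and 100% = XE-991 inhibitor control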
KCNQ1-KCNE1 inh: KCNQ1/KCNE1 channel inhibition, selectivity assay for KCNQ1 inhibitor project, CHO-K1 cells, thallium flux, FluxOR; shares compounds with KCNQ1 block; FluxOR thallium flux fluorescence; inhibition, % at 10 µM; 77% of 1,600 active; AID 652147, 2013;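 active = mean percent inhibition of duplicate wells above the buffer-only control mean plus 3 SD of those controls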;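 also: 0% = buffer only wells and 100% = XE-991 inhibitor control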
Numbers without * were called inactive; i = inactive; . = no result given; + = active, no number.

SMILES	KCNQ1 block	KCNK9 inh	KCNQ1 act	KCNK3 inh	hERG protect	Kir21 block	KCNQ1 inh valid	CHO KCNQ1 ctr	KCNQ2 inh	KCNQ1-KCNE1 inh
CC(C)CC(=O)Nc1ccc(-c2nnn(CC(=O)NCc3ccco3)n2)cc1	i	i	i	i	-6	1.5	.	.	.	.
Cc1cc(C)nc(NC(=NCCc2c[nH]c3ccccc23)NC(=O)Nc2ccc(Cl)cc2)n1	6*	i	i	i	-12	-0.14	48*	0.48	88%*	90%*
Cc1nn(C)c(C)c1NC(=O)Nc1ccc(Cl)c(Cl)c1	6*	i	i	i	-21	0.07	77*	0.46	i	76%*
COc1ccc(-c2cc(-c3ccccc3)nc(NN)n2)cc1OC	i	i	i	i	-10	-1.7	.	.	.	.
Cc1nc2cc(NCc3ccccc3O)ccc2n1Cc1ccccc1	8*	i	i	i	-6	0.07	50*	0.45	i	43%*
Cc1ccc(-c2csc(=Nc3cccnc3)n2CCCn2ccnc2)cc1C	12*	i	i	i	-17	-4.5*	42*	0.45	80%*	i
CCC(C)[C@H](NC(=O)N1CC(=O)Nc2ccccc21)C(=O)N[C@@H](Cc1c[nH]c2ccccc12)C(=O)O (stereo not given in full)	i	i	i	i	-3	-0.06	.	.	.	.
CN(C)CCCN(C(=O)c1ccc2c(c1)CCCC2)c1nc2cc3c(cc2s1)OCO3	7*	i	i	i	-16	-2.5	48*	0.46	76%*	36%*
O=C(NC1CC1)C1CCN(C2CCN(C(=O)c3ccc4cccc(F)c4n3)CC2)CC1	i	i	i	i	-13	-0.13	.	.	.	.
Cc1cc(C)c(S(=O)(=O)n2ccc3ccccc32)c(C)c1	9*	i	i	i	-7	-3.2	106*	0.38*	116%*	142%*
COc1ccccc1N1CCN(Cc2c[nH]c3ccccc23)CC1	i	i	i	i	-1	-0.61	.	.	.	.
Nc1ncnc2c1ncn2[C@@H]1O[C@H](CNC(=O)[C@@H](N)COCc2ccccc2)[C@@H](O)[C@H]1O	.	.	.	i	.	.	.	.	.	.
Oc1cc2ccccc2cc1-c1n[nH]c(=S)o1	7*	i	i	i	-10	-0.19	0	0.63	i	i
Fc1ccc(CSc2nc3ccccc3[nH]2)c2ccccc12	6*	i	i	i	-13	-0.04	124*	0.35*	107%*	124%*
ClCc1ncc(-c2ccc(Cl)cc2)o1	i	i	i	i	-7	0.96	.	.	.	.
COc1ccc(-c2cccc(C3CC=CC4C3C(=O)N(Cc3ccccc3)C4c3ccc(OC)c(Cl)c3)c2)cc1 (stereo not given)	i	i	i	i	-18	-1.2	.	.	.	.
O=C(Nc1ccc(Cl)c(Cl)c1)Nc1ccccc1O	7*	i	i	i	-20	0.44	72*	0.57	i	66%*
CCNc1nc(NCC)nc(N(CC)C(N)=S)n1	i	i	i	i	-11	0.39	.	.	.	.
CCOC(=O)c1c(C)[nH]c(C(C)=O)c1C	i	i	i	i	-17	0.81	.	.	.	.
Cc1cccc(C)c1OCc1cc(C(=O)N2CCN(c3ccccc3)CC2C)no1 (stereo not given)	8*	i	i	i	-14	-1	86*	0.38*	117%*	120%*
O=C(c1ccccc1)N1CCN(C(=O)c2nn3c(C(F)(F)F)cc(-c4ccco4)nc3c2Br)CC1	i	i	i	i	-5	-0.36	.	.	.	.
O=C(N/N=C/c1cccnc1)c1ccccc1OCc1cccc(Br)c1	i	i	i	i	-11	0.15	.	.	.	.
CCN1CCN(CCCNC(=O)c2ccc3c(c2)NC(=O)/C(=C\c2cccc(C)c2)S3)CC1	i	i	i	i	-33	-4.1	.	.	.	.
COc1ccc(C(=O)c2sc3nc(C)cc(-c4cccs4)c3c2N)cc1	6*	i	i	i	-23	0.77	195*	0.26*	i	i
COC(C[C@@H](O)CC(=O)COCc1ccccc1)OC	i	i	i	i	-2	1.6	.	.	.	.
SMILES	KCNQ1 block	KCNK9 inh	KCNQ1 act	KCNK3 inh	hERG protect	Kir21 block	KCNQ1 inh valid	CHO KCNQ1 ctr	KCNQ2 inh	KCNQ1-KCNE1 inh
COc1ccc(Nc2ccccc2NC(=O)c2ccccc2Br)cc1	11*	i	i	i	-8	-1.3	89*	0.44	94%*	90%*
CC(C)(C)N=Cc1c(O)ccc2oc3c(c12)CCCC3	9*	-7.9*	i	i	-16	-4.3	0	0.46	60%*	i
CCCCCOc1ccc(Br)cc1CSC(=N)N	9*	i	i	i	-27	-12*	125*	0.37*	86%*	94%*
CCOC(=O)c1ccc(NC(=O)Cn2c(-c3nonc3N)nc3ccccc32)cc1	i	i	i	i	-17	1.1	.	.	.	.
C=C[C@@H]1c2cc(C)ccc2N(S(=O)(=O)c2ccc(C)cc2)[C@H](c2ccccc2C(F)(F)F)C1(C#N)C#N	.	.	.	i	.	.	.	.	.	.
COc1ccc(N(C)C(=O)c2ccc3c(Cl)c4c(nc3c2)CCCC4)c(OC)c1	i	i	i	i	-14	1	.	.	.	.
COc1cc(CN(C)C(=O)C2CCN(S(=O)(=O)c3cccs3)CC2)ccc1OC(F)F	.	.	.	i	.	.	.	.	.	.

Screening results: PubChem, Johns Hopkins Ion Channel Center
